Screening data: PubChem BioAssay, several laboratories
The list is not random: actives were taken first. Their share in the collection is about 1.5%.
CHT inh: inhibits the human high affinity choline transporter; B-score at 10 µM; CHT-expressing cells, membrane potential dye, choline response; active compounds read low; AID 488975; hit rate 0.86% among 310,000;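 active = B-score over 3 SD under the library average, and starting fluorescence ratio not unusually high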;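 note: choline stimulus applied at its EC90 after an EC20 pre-addition; B-score computed on integrated fluorescence ratio after choline addition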
CHT allo act: allosteric activators of human choline transporter CHT. AID 488977. B-score at 10 µM. CHT-expressing cells, membrane potential dye, choline EC20; active compounds read high; LV-AA mutant CHT in HEK293 cells. hit rate 0.49% among 310,000;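 active = initial fluorescence not abnormally high and integrated response B-score, plate-corrected, over 3 SD above library mean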
VLA-4 inh: inhibition in a human VLA-4 binding assay; P13612; VLA-4 expressing cells, ligand binding flow cytometry; inhibition, % (about 7 µM as worked out from the volumes in the protocol); hit rate 0.2% among 330,000; in the data active = inhibition above about 50%
T cell modulator: T cell immune modulation candidate; 2C CD8+ T cell-vesicle binding, flow cytometry; active compounds read low; response (vesicle binding), % at 7 µM; hit rate 0.068% among 330,000; AID 2052;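 active = response, share of CD8 T cells binding vesicles, and their 90th percentile fluorescence all below set limits, cut at about 80% in these data, passing the limit was not always enough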;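 note: values below 100% mean blocked vesicle binding to the CD8+ T cells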
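Material: 2C TCR transgenic mouse naive CD8+ T cells, MACS-purified. Also added: QL9-charged Drosophila Ld/ICAM-1/B7-1 vesicles. Timing: binding 1.5 h at 37 °C. Measured by: high-throughput flow cytometry with anti-B7-1 and anti-CD8 staining. Read-out: percent CD8+ FL2 mean versus row control. Controls: Unloaded micro-vesicles (low), QL9 vesicles with 0.7% DMSO (high).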
VLA-4 mod pick: human VLA-4 allosteric modulation in cherry picked compounds; shares compounds with VLA-4 inh; U937 cells, HUTS-21 LIBS mAb binding, flow cytometry; LDV ligand present at threefold Kd; inhibition, % at 6.7 µM; hit rate 2% among 1,300; AID 2813; in the data active = inhibition above about 40%;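 note: 0% = ligand without compound and 100% = no ligand background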
The depositor's hits bear a star; i = inactive; . = not tested or not shown.

SMILES	CHT inh	CHT allo act	VLA-4 inh	T cell modulator	VLA-4 mod pick
CCN1C(=O)[C@H]2[C@@H](c3ccc(OC)cc3)N3C(=O)CN(CCOC)C(=O)[C@@]3(Cc3ccccc3)[C@H]2C1=O	i	i	28	415	.
Cc1nc(NC(=O)COC(=O)C(NC(=O)c2ccco2)C(C)C)c(Cl)cc1Cl (centres undefined)	i	i	52*	288	-1
O=C1CN(C(=O)CSc2nnnn2C2CC2)c2ccccc2N1	.	.	0	285	.
COc1ccc(/C=N/NC(=O)c2cccc(NC(C)=O)c2)c(C(=O)O)c1OC	i	i	43	283	0
COc1ccc(C2CC3(CC(C)(C)NC(SC)=N3)Oc3cc(O)cc(C)c32)cc1 (centres undefined)	i	i	41	109	-8
Cc1c[nH]c2cccc(OCC(CNC(C)(C)C)OC(=O)c3ccccc3)c12 (centres undefined)	-11*	i	11	250	.
COc1ccc(-n2ncc3c2CC(C)(C)CC3NC(=O)c2ocnc2C)cc1 (centres undefined)	i	i	-9	213	.
O=C(NC1CCCC1)C(c1ccncc1)N(Cc1ccccc1)C(=O)Cc1cccs1 (centres undefined)	i	i	1	350	.
CC(C)(C)OC(=O)NCCc1nnc(SCc2ccccc2)o1	i	i	5	608	.
CN(C(=O)Cn1c(=O)oc2ccccc21)C1CCCCC1	.	.	-1	299	9
Cn1ncc(Br)c1C(=O)N1CCCCCC1	i	i	5	33*	.
CC12CCC(=O)N1C(C(=O)Nc1ccc(SC(F)F)cc1)CS2 (centres undefined)	i	i	9	616	.
CC(C)Oc1cccc(C(=O)C2CCCN(Cc3cnc(N4CCOCC4)s3)C2)c1 (centres undefined)	i	i	-2	187	.
CCCCN1C(=O)C(=O)c2cc(Cl)ccc21	.	.	55*	216	51*
CCN(CC(=O)Nc1ccccc1OC)C(=O)c1cc(S(=O)(=O)N2CCCCCC2)ccc1OC	i	i	9	196	.
CCOc1ccc(C(CC(=O)O)NC(=O)C2c3ccccc3Oc3ccccc32)cc1 (centres undefined)	i	i	-15	194	.
CCN(CC)c1nc2c(c(=O)n(C)c(=O)n2C)n1CCCc1ccccc1	i	i	8	424	.
O=C(CNc1ccccc1)N/N=C/c1ccc([N+](=O)[O-])cc1	i	i	62*	520	.
COc1ccc(NC(=S)NNC(=O)C2CC2c2ccc(C)cc2)cc1 (centres undefined)	i	i	7	91	.
Cc1cc(N2CCN(S(=O)(=O)c3ccc(Cl)c(Cl)c3)CC2)c2ccccc2n1	i	i	26	318	.
COc1ccc(S(=O)(=O)N2CCN(C/C=C/c3ccccc3)CC2)cc1F	i	i	1	205	.
Nc1cc2c3c(cccc3c1)C(=O)N(CCN1CCCC1)C2=O	i	i	-84	216	.
C[C@]12C=CC(=O)C=C1CC[C@@H]1[C@@H]2[C@@H](O)C[C@@]2(C)[C@H]1CC[C@]2(O)C(=O)CO	i	i	59*	356	2
COc1ccccc1N1CCN(C2CCCN(C(=O)CCc3c(C)noc3C)C2)CC1 (centres undefined)	i	i	-108	264	.
CCOC(=O)CSc1nnc(CNC(=O)c2ccc(S(=O)(=O)N3CCOCC3)cc2)n1C	i	i	42	254	9
CCn1ccnc1CN(C)Cc1cn(C)nc1-c1ccccc1F	i	i	43	402	-4
O=C(CCCCCN1C(=O)[C@@H]2Cc3ccccc3CN2C1=O)Nc1ccccc1F	i	i	4	595	.
COc1ccccc1CNC(=O)c1ccccc1NC(=O)C1=C(C)OCCS1	i	i	-2	392	.
CC(C)c1ccc(NC(=O)CN2C(=O)NC(C)(C3CC3)C2=O)cc1 (centres undefined)	.	.	13	576	.
Cc1nn(C)c(C)c1CNC(=O)Nc1ccc2c(c1)OCO2	i	i	125*	851	2
